Key:
Liver microsome [1] = experiment: Drug metabolism in rat liver microsomes assessed as GSH adduct UV peak area at 20 uM preincubated for 5 mins followed by NADPH addition measured after 60 mins by LC/MS/MS analysis relative to total area of GSH adduct, other metabolites, parent compound; type: ADME; conditions: 1 h, BLD = below limit of detection
[2] = Metabolic stability in human blood; type: ADME; conditions: read-out: Stability (converted)
Rattus norvegicus = experiment: Dose normalized AUC in rat at 2 mg/kg, po administered as single dose; type: ADME, organism-based; conditions: in vivo
Outline: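 Single-dose rat PK: iv at 0.5 mg/kg and po at 2 mg/kg. n ≥ 2 animals per time point. Oral AUC normalized to dose; clearance, Vdss and half-life taken from the iv arm.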

[3] = target: Muscarinic acetylcholine receptor M5 (Homo sapiens) (UniProt P08912); experiment: Inhibition of human muscarinic M5 receptor at 10 uM
Muscarinic acetylcholine receptor M5 (Homo sapiens), sequence (P08912 whole entry): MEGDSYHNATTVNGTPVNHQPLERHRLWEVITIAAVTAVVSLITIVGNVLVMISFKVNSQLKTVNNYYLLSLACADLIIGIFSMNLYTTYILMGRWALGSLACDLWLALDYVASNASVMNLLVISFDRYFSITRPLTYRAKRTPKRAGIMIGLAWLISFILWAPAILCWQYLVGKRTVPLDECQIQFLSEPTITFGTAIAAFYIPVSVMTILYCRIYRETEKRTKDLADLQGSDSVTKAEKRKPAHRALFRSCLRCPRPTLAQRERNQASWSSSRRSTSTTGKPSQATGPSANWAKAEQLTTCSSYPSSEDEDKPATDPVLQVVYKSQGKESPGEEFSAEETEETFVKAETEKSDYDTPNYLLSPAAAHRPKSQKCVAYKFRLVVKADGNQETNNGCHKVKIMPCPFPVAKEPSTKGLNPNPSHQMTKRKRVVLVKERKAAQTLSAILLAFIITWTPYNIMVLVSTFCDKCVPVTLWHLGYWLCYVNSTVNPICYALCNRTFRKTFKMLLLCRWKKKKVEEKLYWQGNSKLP
Outline: (§1)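 Outsourced broad receptor-screening panel of 78 targets, each tested at a single 10 uM concentration; read-out is percent inhibition. Detailed conditions are given only in the Supporting Information.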

Hepatocyte = experiment: Drug metabolism in human hepatocytes assessed as hydrolysis of amide bond; type: ADME, cell-based
[4] = target: Pituitary adenylate cyclase-activating polypeptide type I receptor (Homo sapiens) (UniProt P41586); experiment: Inhibition of human PAC1 at 10 uM by radioligand binding assay
Pituitary adenylate cyclase-activating polypeptide type I receptor (Homo sapiens), sequence (P41586 21-468 limits assumed): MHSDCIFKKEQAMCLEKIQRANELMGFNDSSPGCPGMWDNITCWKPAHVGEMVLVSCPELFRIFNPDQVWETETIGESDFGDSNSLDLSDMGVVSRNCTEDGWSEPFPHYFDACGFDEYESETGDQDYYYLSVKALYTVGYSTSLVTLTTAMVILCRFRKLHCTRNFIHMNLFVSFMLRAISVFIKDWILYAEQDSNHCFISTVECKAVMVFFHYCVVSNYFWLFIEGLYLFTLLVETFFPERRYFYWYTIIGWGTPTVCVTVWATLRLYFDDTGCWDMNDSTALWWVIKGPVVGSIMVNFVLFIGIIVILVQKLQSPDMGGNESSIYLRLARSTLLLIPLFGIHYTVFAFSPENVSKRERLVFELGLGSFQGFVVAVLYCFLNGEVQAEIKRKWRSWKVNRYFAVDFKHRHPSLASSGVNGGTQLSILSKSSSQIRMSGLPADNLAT
Outline: (§2)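 Commercial receptor scan across a 78-target panel, with percent inhibition measured at a test concentration of 10 uM.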

P2X purinoceptor 7 = target: T1, P2X purinoceptor 7 (Homo sapiens, UniProt Q99572); experiment: Antagonist activity at human P2X7R expressed in BzATP-stimulated human 1321N1 cells incubated for 20 mins followed by BzATP stimulation measured every 1 sec for 60 secs followed by 3 sec intervals for 4 mins by FLIPR Ca2+ assay in presence of ionomycin; type: cell-based
T1 sequence (Q99572 whole entry): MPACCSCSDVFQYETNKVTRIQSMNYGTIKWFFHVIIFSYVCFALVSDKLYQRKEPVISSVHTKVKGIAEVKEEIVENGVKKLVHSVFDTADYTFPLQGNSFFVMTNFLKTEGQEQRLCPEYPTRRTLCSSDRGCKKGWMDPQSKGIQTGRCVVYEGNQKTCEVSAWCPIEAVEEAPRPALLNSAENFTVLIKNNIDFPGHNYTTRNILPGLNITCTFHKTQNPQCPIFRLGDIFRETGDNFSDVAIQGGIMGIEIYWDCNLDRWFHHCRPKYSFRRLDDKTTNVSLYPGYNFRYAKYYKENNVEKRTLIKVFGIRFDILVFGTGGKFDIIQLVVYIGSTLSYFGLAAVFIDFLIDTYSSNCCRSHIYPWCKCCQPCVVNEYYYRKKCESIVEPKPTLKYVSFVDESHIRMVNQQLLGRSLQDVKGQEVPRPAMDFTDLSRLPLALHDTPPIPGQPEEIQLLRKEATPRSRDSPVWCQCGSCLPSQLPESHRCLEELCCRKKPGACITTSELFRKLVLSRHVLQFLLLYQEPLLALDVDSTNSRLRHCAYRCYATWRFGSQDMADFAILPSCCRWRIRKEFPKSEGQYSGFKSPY
Outline: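 1321N1 cells stably expressing human P2X7R, stimulated with BzATP; calcium flux read on FLIPR. IC50 is the mean of n ≥ 2 runs, each including a positive control.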

[5] = target: Substance-P receptor (Homo sapiens) (UniProt P25103); experiment: Inhibition of human NK1 receptor at 10 uM by radioligand binding assay; outline: as §2
Substance-P receptor (Homo sapiens), sequence (P25103 whole entry): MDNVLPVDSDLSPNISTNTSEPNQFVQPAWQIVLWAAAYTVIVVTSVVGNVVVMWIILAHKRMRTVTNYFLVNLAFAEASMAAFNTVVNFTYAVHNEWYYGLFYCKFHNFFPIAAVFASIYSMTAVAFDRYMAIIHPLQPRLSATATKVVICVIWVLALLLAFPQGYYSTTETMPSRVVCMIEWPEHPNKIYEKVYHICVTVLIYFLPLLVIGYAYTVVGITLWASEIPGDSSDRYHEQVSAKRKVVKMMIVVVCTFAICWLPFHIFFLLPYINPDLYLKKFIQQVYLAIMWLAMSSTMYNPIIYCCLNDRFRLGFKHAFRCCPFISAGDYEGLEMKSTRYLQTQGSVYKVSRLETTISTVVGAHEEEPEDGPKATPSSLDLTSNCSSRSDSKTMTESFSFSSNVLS

[6] = target: Endothelin-1 receptor (Homo sapiens) (UniProt P25101); experiment: Inhibition of human ETA receptor at 10 uM by radioligand binding assay; outline: as §2
Endothelin-1 receptor (Homo sapiens), sequence (P25101 whole entry): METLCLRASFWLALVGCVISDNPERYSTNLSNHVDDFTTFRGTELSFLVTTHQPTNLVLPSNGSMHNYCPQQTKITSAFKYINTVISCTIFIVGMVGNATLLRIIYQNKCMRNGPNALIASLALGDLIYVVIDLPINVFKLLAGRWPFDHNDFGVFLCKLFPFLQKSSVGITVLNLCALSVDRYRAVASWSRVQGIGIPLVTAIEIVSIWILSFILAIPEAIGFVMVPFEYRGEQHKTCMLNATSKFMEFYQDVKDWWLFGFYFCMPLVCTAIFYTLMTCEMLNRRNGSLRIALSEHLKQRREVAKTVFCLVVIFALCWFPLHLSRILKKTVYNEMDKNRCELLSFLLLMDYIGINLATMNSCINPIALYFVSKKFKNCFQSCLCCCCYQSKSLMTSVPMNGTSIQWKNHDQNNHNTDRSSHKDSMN

[7] = target: Glutamate NMDA receptor (Rattus norvegicus) (UniProt P35439+Q00959+Q00960+Q00961+Q62645+Q8VHN2+Q9R1M7); experiment: Inhibition of rat NMDA receptor PCP binding site at 10 uM; type: protein-complex assay; outline: as §1
[8] = target: Tumor necrosis factor receptor superfamily member 1A (Homo sapiens) (UniProt P19438); experiment: Inhibition of human TNFalpha receptor at 10 uM by radioligand binding assay; outline: as §1
Tumor necrosis factor receptor superfamily member 1A (Homo sapiens), sequence (P19438 whole entry): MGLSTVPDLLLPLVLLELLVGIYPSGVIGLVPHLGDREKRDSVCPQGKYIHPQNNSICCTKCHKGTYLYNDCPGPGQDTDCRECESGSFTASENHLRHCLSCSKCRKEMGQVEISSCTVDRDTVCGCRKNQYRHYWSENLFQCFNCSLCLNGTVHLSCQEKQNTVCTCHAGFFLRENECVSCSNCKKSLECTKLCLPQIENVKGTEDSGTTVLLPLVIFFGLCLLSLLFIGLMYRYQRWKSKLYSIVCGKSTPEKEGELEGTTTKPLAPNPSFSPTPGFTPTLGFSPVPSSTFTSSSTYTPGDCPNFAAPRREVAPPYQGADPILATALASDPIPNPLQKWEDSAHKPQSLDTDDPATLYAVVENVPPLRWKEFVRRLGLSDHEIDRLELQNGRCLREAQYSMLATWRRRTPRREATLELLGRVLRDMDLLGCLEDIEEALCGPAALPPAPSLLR

[9] = Oral bioavailability in rat at 2 mg/kg administered as single dose; type: ADME, organism-based; conditions: in vivo
Outline: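 Rats given a single dose, iv 0.5 mg/kg or po 2 mg/kg, with n ≥ 2 per time point. Bioavailability is derived from the po and iv exposures. Vdss is reported in L/kg.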

[10] = target: 5-hydroxytryptamine receptor 6 (Homo sapiens) (UniProt P50406); experiment: Inhibition of human 5-HT6 receptor at 10 uM by radioligand binding assay; outline: as §2
5-hydroxytryptamine receptor 6 (Homo sapiens), sequence (P50406 whole entry): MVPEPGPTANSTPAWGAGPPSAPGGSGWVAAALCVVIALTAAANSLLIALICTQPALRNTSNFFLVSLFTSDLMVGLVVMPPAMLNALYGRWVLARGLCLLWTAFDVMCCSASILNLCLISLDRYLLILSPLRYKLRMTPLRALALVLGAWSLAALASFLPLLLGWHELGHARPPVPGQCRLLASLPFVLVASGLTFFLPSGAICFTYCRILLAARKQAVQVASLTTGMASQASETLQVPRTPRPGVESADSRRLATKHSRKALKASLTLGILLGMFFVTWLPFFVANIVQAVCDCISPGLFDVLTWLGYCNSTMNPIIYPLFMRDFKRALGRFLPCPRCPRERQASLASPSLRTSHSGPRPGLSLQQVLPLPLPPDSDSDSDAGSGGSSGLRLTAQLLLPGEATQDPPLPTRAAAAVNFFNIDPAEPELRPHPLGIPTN

P2X purinoceptor 2 = P2X purinoceptor 2 (Homo sapiens, UniProt Q9UBL9); experiment: Inhibition of P2X2R (unknown origin)
Outline: (§3)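 Selectivity at other P2X receptor subtypes, read as IC50 in a FLIPR Ca2+ flux assay.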

[11] = target: Type-2 angiotensin II receptor (Homo sapiens) (UniProt P50052); experiment: Inhibition of human angiotensin 2 receptor 2 at 10 uM; outline: as §1
[12] = target: D(1A) dopamine receptor (Homo sapiens) (UniProt P21728); experiment: Inhibition of human dopamine D1 receptor at 10 uM; outline: as §1
D(1A) dopamine receptor (Homo sapiens), sequence (P21728 whole entry): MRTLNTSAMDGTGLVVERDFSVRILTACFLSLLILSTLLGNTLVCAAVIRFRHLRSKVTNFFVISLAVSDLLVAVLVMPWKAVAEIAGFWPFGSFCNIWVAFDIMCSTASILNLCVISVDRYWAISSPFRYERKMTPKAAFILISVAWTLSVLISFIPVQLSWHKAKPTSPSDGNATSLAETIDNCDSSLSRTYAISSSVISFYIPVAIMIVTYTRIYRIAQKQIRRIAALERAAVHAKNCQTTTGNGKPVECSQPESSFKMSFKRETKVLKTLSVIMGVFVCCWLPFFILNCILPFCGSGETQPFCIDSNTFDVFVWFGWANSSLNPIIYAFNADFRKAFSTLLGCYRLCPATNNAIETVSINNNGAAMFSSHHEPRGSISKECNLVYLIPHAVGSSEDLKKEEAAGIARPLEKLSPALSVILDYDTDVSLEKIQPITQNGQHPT

[13] = target: B2 bradykinin receptor (Homo sapiens) (UniProt P30411); experiment: Inhibition of human bradykinin 2 receptor at 10 uM by radioligand binding assay; outline: as §1
[14] = target: D(1B) dopamine receptor (Homo sapiens) (UniProt P21918); experiment: Inhibition of human dopamine D5 receptor at 10 uM; outline: as §1
[15] = target: Kappa-type opioid receptor (Rattus norvegicus) (UniProt P34975); experiment: Inhibition of rat kappa opioid receptor at 10 uM by radioligand binding assay
Kappa-type opioid receptor (Rattus norvegicus), sequence (P34975 whole entry): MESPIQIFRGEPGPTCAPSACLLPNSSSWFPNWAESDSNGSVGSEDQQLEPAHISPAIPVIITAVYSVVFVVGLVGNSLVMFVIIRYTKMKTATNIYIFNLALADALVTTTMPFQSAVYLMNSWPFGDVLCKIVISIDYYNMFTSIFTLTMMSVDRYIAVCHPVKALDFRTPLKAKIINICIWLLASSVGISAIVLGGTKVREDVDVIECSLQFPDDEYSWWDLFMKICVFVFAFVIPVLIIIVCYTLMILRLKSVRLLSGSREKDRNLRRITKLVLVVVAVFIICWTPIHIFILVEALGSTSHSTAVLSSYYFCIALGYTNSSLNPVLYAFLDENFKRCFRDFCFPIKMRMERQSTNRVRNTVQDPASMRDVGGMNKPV
Outline: (§4)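 Single-concentration screen at 10 uM in a commercial 78-receptor panel run by CEREP; results are given as % inhibition.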

P2X purinoceptor 1 = P2X purinoceptor 1 (Homo sapiens, UniProt P51575); experiment: Inhibition of P2X1R (unknown origin); outline: as §3
[16] = target: Endothelin receptor type B (Homo sapiens) (UniProt P24530); experiment: Inhibition of human ETB receptor at 10 uM by radioligand binding assay; outline: as §2
Endothelin receptor type B (Homo sapiens), sequence (P24530 whole entry): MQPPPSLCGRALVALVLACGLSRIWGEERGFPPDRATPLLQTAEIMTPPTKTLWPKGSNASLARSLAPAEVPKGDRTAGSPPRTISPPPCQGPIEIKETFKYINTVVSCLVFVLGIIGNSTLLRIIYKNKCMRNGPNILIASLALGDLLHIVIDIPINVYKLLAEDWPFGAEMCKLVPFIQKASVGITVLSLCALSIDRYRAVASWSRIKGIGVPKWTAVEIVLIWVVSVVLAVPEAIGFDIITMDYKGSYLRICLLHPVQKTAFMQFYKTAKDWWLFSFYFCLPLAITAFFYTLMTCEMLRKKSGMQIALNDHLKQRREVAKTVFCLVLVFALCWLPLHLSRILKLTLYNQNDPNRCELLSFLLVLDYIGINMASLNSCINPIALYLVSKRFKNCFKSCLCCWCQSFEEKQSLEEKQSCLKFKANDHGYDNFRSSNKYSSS

[17] = target: Beta-2 adrenergic receptor (Homo sapiens) (UniProt P07550); experiment: Inhibition of human beta2-adrenoceptor at 10 uM by radioligand binding assay; outline: as §1
[18] = target: Somatostatin receptor (Mus musculus) (UniProt P30935+O08858+P30875+P30873+P49660); experiment: Inhibition of mouse somatostatin receptor at 10 uM by radioligand binding assay; type: protein assay; outline: as §1
Liver microsome [19] = experiment: Drug metabolism in human liver microsomes assessed as GSH adduct UV peak area at 20 uM preincubated for 5 mins followed by NADPH addition measured after 60 mins by LC/MS/MS analysis relative to total area of GSH adduct, other metabolites, parent compound; type: ADME; conditions: 1 h, BLD = below limit of detection
[20] = target: Glucocorticoid receptor (Homo sapiens) (UniProt P04150); experiment: Inhibition of human glucocorticoid receptor at 10 uM by radioligand binding assay; outline: as §1
[21] = target: Translocator protein (Rattus norvegicus) (UniProt P16257); experiment: Inhibition of rat peripheral type benzodiazepine receptor at 10 uM by radioligand binding assay; outline: as §4
Translocator protein (Rattus norvegicus), sequence (P16257 whole entry, looked up): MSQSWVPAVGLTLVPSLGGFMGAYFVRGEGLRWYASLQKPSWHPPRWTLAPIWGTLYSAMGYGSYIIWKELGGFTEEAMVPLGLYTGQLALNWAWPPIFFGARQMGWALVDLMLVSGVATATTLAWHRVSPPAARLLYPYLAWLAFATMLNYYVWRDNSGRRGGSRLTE

[22] = target: Muscarinic acetylcholine receptor M2 (Homo sapiens) (UniProt P08172); experiment: Inhibition of human muscarinic M2 receptor at 10 uM; outline: as §1
[23] = target: Neuromedin-K receptor (Homo sapiens) (UniProt P29371); experiment: Inhibition of human NK3 receptor at 10 uM; outline: as §2
Neuromedin-K receptor (Homo sapiens), sequence (P29371 whole entry): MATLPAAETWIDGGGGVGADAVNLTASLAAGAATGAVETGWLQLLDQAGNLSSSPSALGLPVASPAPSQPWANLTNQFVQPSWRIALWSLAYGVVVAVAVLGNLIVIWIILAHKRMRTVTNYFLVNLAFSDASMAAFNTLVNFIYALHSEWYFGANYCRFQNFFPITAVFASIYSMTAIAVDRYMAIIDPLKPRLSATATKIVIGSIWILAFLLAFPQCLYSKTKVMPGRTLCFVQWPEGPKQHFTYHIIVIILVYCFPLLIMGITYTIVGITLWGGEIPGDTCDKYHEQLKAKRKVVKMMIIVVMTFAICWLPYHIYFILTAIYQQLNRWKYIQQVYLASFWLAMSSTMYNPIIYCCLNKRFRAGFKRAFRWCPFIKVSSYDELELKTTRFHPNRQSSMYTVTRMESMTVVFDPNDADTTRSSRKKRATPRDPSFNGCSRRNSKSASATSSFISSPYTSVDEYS

Drug metabolism (Liver microsome [1]): BLD | half-life [2]: 3 h | AUC/dose (Rattus norvegicus): 1550 ng·h/mL/mg/kg | inhibition [3]: < 30% | Stability (Hepatocyte): Stable | inhibition [4]: < 30% | IC50 (P2X purinoceptor 7): 0.023 µM | inhibition [5]: < 30% | inhibition [6]: < 30% | inhibition [7]: < 30% | bioavailability [9]: 74% | inhibition [10]: < 30% | IC50 (P2X purinoceptor 2): > 10 µM | inhibition [11]: < 30% | inhibition [12]: < 30% | inhibition [13]: < 30% | inhibition [14]: < 30% | inhibition [15]: < 30% | IC50 (P2X purinoceptor 1): > 10 µM | inhibition [16]: < 30% | inhibition [17]: < 30% | inhibition [18]: < 30% | Drug metabolism (Liver microsome [19]): BLD | inhibition [20]: < 30% | inhibition [21]: < 30% | inhibition [22]: < 30% | inhibition [23]: < 30%
SMILES: Cc1cc(Cl)c(OCCO)cc1NC(=O)C1=CNC(=O)C[C@H]1c1ccc(F)cc1
inhibition [8]: < 30%
